Converted amounts (≈) assume the structure as drawn. Positions of bridges follow the written chain, without caps; N, C: chain ends. Non-standard residues stand in square brackets, D forms with d. Residues, ends and D or L forms follow the SMILES beside them. *: point of attachment. Heptanoyl(6-Me) = CC(C)CCCCC(=O)*; Dab = NCC[C@H](N)C(=O)O
Columns and labels:
CREC = assay: MIC, broth microdilution; format: cell-based, Escherichia coli; conditions: 24 h; for MIC, CREC: gold complexes and antibiotics; for MIC: Escherichia coli, read-out: MIC, CREC
Method in brief: (§1)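 Broth microdilution per CLSI guidelines in 96-well plates with test compound, incubated at 37 °C for 24 h. Growth was read on a microplate reader.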

CRKP [1] = assay: MIC, broth microdilution; format: cell-based, Klebsiella pneumonia; conditions: 24 h; for MIC, CRKP: gold complexes and antibiotics; for MIC: Klebsiella pneumoniae, read-out: MIC, CRKP
Method in brief: as §1

CRKP (Clinical) = assay: MIC, broth microdilution; format: cell-based, Klebsiella pneumonia; conditions: 24 h; for MIC, CRKP (Clinical): gold complexes and antibiotics; for MIC: Klebsiella pneumoniae, read-out: MIC, CRKP (Clinical)
Method in brief: as §1

CREC (Clinical) = assay: MIC, broth microdilution; format: cell-based, Escherichia coli; conditions: 24 h; for MIC, CREC (Clinical): gold complexes and antibiotics; for MIC: Escherichia coli, read-out: MIC, CREC (Clinical)
Method in brief: as §1

CRAB (Clinical) = assay: MIC, broth microdilution; format: cell-based; conditions: 24 h; for MIC, CRAB (Clinical): gold complexes and antibiotics; for MIC: read-out: MIC, CRAB (Clinical)
Method in brief: as §1

CRPA (Clinical) = assay: MIC, broth microdilution; format: cell-based, Pseudomonas aeruginosa; conditions: 24 h; for MIC, CRPA (Clinical): gold complexes and antibiotics; for MIC: Pseudomonas aeruginosa, read-out: MIC, CRPA (Clinical)
Method in brief: as §1

VISA = assay: MIC, broth microdilution; format: cell-based, Staphylococcus aureus; conditions: gold complexes and antibiotics, 24 h
Method in brief: as §1

CRPA = assay: MIC, broth microdilution; format: cell-based, Pseudomonas aeruginosa; conditions: 24 h; for MIC, CRPA: gold complexes and antibiotics; for MIC: Pseudomonas aeruginosa, read-out: MIC, CRPA
Method in brief: as §1

recombinant CRKP TrxR = assay: Inhibition of recombinant CRKP TrxR; format: biochemical, Klebsiella pneumonia; conditions: read-out: IC50, recombinant CRKP TrxR; DTNB reduction assay
Method in brief: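 TrxR activity read by DTNB reduction assay (NADPH plus DTNB, A412 change over 5 min at 37 °C). Ki came from varying DTNB 0–2 mM and test compound 0–40 μM, fitted to a competitive inhibition model. Reversibility: NADPH-prereduced enzyme (100 μM, 10 min) was treated with 30 μM compound for 30 min, then NAP-5 desalted. Alternatively, after 30 min RT exposure, enzyme was dialysed 4 h at 4 °C (15,000 Da cutoff).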

cellular GR in CRKP = assay: Cellular GR activity assay; format: cell-based, Klebsiella pneumonia; conditions: CRKP treated 4 h, GR assay kit
Method in brief: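 CRKP overnight culture diluted and regrown to mid-log phase (OD600 0.6), then treated with test compound. Cellular glutathione reductase activity measured with a commercial GR activity kit.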

DNA from CRKP = assay: DNA degradation assay; design: species or system Klebsiella pneumonia; conditions: purified CRKP DNA, 30 min
Method in brief: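 Genomic DNA extracted from CRKP with a kit and checked by micro-spectrophotometry and agarose gel. DNA mixed with varying concentrations of test compound on ice for 30 min, also with 10 mM H2O2 for 30 min. DNA (30 ng/μL) additionally incubated with 40 μM for 2 h on ice. Degradation read by EB-stained polyacrylamide gel electrophoresis.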

recombinant CRKP GR = assay: Inhibition of recombinant CRKP GR; format: biochemical, Klebsiella pneumonia
Method in brief: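 Purified CRKP GR (final 2 nM) in 50 mM Tris-HCl pH 7.5 with 2 mM EDTA was preincubated with test compound at 37 °C for 30 min. GSSG and NADPH were then added, with A340 read at 10 s and after 5 min at 37 °C. Ki came from varying GSSG 0–5 mM and compound 0–20 μM under a competitive model. Reversibility: 30 min RT exposure, then NAP-5 desalting (1 mM GSSG, 300 μM NADPH) or 4 °C, 4 h dialysis (15,000 Da cutoff).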

cellular TrxR in CRKP = assay: Cellular TrxR activity assay; format: cell-based, Klebsiella pneumonia; conditions: read-out: IC50, cellular TrxR; CRKP treated 4 h, TrxR assay kit
Method in brief: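 Overnight CRKP culture diluted and regrown to mid-log phase (OD600 0.6). Suspensions exposed to test compound at 0, 2.5, 5, 10 or 20 μM for 4 h. Cellular TrxR activity measured with a commercial TrxR activity kit.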

CRKP [2] = assay: Cell membrane integrity; format: cell-based, Klebsiella pneumonia; conditions: 0-40 μM, 4 h, vs control
Method in brief: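 Membrane integrity read from PI uptake: CRKP exposed to test compound at 0, 10, 20 or 40 μM, then analysed by single-parameter flow cytometry collecting 100,000 cells per sample.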

CRKP [3] = assay: Time-killing assay; format: cell-based, Klebsiella pneumonia; conditions: 0-80 μM
Method in brief: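 Overnight CRKP culture diluted 2000-fold and grown to OD600 0.4–0.6, then diluted to OD600 0.1 and plated in 96-well format. Test compound added at 0, 10, 20, 40 or 80 μM. Growth read hourly by microplate reader for 12 h.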

CRKP [4] = assay: Checkerboard microdilution assay; format: cell-based, Klebsiella pneumonia; conditions: for MIC of antibiotic: antibiotic alone; for FIC index (Au10): antibiotic in combination with Au10, CRKP; for FIC index (Au17): antibiotic in combination with Au17, CRKP; for FIC index (Auranofin): antibiotic in combination with auranofin
Method in brief: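 Checkerboard: overnight cultures diluted 1000-fold, regrown to mid-log phase (OD600 0.6), diluted per CLSI and seeded in 96-well plates. Varying concentrations of gold test compound combined with varying antibiotic concentrations. Incubated 37 °C for 24 h, growth read at OD600. FICI calculated by a previously described method.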

CRKP [5] = assay: Intracellular superoxide radical detection; format: cell-based, Klebsiella pneumonia; conditions: 4 h
Method in brief: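 Mid-log CRKP (OD600 0.6) loaded with DHE for 20 min at 37 °C with shaking, treated with test compound at 0, 10, 20 or 40 μM for 4 h, and washed three times in ice-cold PBS. Flow cytometry collected 100,000 cells. For HPLC, cells at OD600 0.3 took up 20 μM DHE for 20 min, were exposed to 0 or 80 μM for 4 h and washed, with synthesized 2-OH E+ as reference.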

CRKP [6] = assay: Murine peritonitis infection model; format: in vivo, BALB/c mice; conditions: six mice per group, treated 1 h after i.p. CRKP
Method in brief: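 Female BALB/c mice (18–20 g) randomized, six per group, and given 200 μL CRKP suspension i.p. Treatment began 1 h after infection: saline/PBS control, comparator antibiotic or test compound. Survival recorded over 48 h.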

Compound	MIC, CREC (CREC)	MIC, CRKP (CRKP [1])	MIC, CRKP (Clinical) (CRKP (Clinical))	MIC, CREC (Clinical) (CREC (Clinical))	MIC, CRAB (Clinical) (CRAB (Clinical))	MIC, CRPA (Clinical) (CRPA (Clinical))	MIC, VISA (VISA)	MIC, CRPA (CRPA)	MIC of antibiotic (CRKP [4]; CRKP)	FIC index (Au10) (CRKP [4])	FIC index (Au17) (CRKP [4])	FIC index (Auranofin) (CRKP [4]; CRKP)	MIC (CREC)	MIC (CRKP [1])	MIC (CRKP (Clinical))	MIC (CREC (Clinical))	MIC (CRAB (Clinical))	MIC (CRPA (Clinical))	MIC (CRPA)	further results
COc1ccc2ccc([O-])c(C=NC3CCCCC3N=Cc3cc(F)ccc3[O-])c2c1.F[P-](F)(F)(F)(F)F.[Au+3] [Au4, [1-((E)-(((1S,2R)-2-(((E)-5-fluoro-2-hydroxybenzylidene)amino)cyclohexyl)imino)methyl)-7-methoxynaphthalen-2-ol] Au(III) hexafluorophosphate]	20 µM	10 µM	10 µM	20 µM	>20 µM	>20 µM	>20 µM	>20 µM												
CC(=O)OC[C@H]1O[C@@H]([S-])[C@H](OC(C)=O)[C@@H](OC(C)=O)[C@@H]1OC(C)=O.CCP(CC)CC.[Au+] [Auranofin]	>20 µM	>20 µM	>20 µM	>20 µM	20 µM	>20 µM	0.5 µM	>20 µM												IC50 (recombinant CRKP TrxR): 27.2 µM; IC50, cellular GR (cellular GR in CRKP): did not show any inhibitory effects; DNA degradation (gel electrophoresis) (DNA from CRKP): did not demonstrate DNA degradation effect; inhibition of recombinant GR at 40 μM (recombinant CRKP GR): did not exhibit inhibitory effects; IC50 (cellular TrxR in CRKP): 11.6 µM; PI red fluorescence intensity (membrane integrity) (CRKP [2]): did not show a significant difference; bacterial growth over 12 h (CRKP [3]): only a marginal inhibitory effect; interaction with cefepime or meropenem (CRKP [4]; checkerboard, CRKP): did not exhibit any synergistic interaction; 2-OH E+ formation (HPLC) (CRKP [5]; 80 μM): no detectable 2-OH E^+; intracellular ROS (superoxide, DHE probe) (CRKP [5]; 10, 20, 40 μM, vs control): did not induce ROS generation
CO/N=C(\C(=O)N[C@@H]1C(=O)N2C(C(=O)[O-])=C(C[N+]3(C)CCCC3)CS[C@H]12)c1csc(N)n1 [Cefepime]									20 µM	0.45	0.70	0.525								MIC of antibiotic in the presence of Au10 (CRKP [4]; Au10 2 μM, CRKP): 5 µM
CC(C)CCCCC(=O)N[C@@H](CCN)C(=O)N[C@H](C(=O)N[C@@H](CCN)C(=O)N[C@H]1CCNC(=O)[C@H]([C@@H](C)O)NC(=O)[C@H](CCN)NC(=O)[C@H](CCN)NC(=O)[C@H](CC(C)C)NC(=O)[C@@H](CC(C)C)NC(=O)[C@H](CCN)NC1=O)[C@@H](C)O [Colistin B] ({Heptanoyl(6-Me)}-[Dab]T[Dab][Dab][Dab][dL]L[Dab][Dab]T; lactam 4-C)													1 µM (≈ 1.16 µg/mL)	50 µM (≈ 57.8 µg/mL)	100 µM (≈ 116 µg/mL)	1 µM (≈ 1.16 µg/mL)	3 µM (≈ 3.47 µg/mL)	3 µM (≈ 3.47 µg/mL)	3 µM (≈ 3.47 µg/mL)	mice surviving more than 24 h (CRKP [6]): no mice
C[C@@H](O)[C@H]1C(=O)N2C(C(=O)O)=C(SCCN=CN)C[C@H]12 [Imipenem]													50 µM (≈ 15 µg/mL)	200 µM (≈ 59.9 µg/mL)	100 µM (≈ 29.9 µg/mL)	100 µM (≈ 29.9 µg/mL)	200 µM (≈ 59.9 µg/mL)	100 µM (≈ 29.9 µg/mL)	200 µM (≈ 59.9 µg/mL)	
C[C@@H](O)[C@H]1C(=O)N2C(C(=O)O)=C(S[C@@H]3CN[C@H](C(=O)N(C)C)C3)[C@H](C)[C@H]12 [Meropenem]									40 µM	0.35	0.45	0.625								
